Compound activity as filed in PubChem BioAssay.
M4 PAM = positive allosteric modulators of human muscarinic M4 receptor; P08173; CHO-K1 hM4/Gqi5, Fluo-8 calcium fluorescence, ACh EC20; 0% = ACh EC20, 100% = maximal ACh; activation, % at 3 µM; 360,000 tested, 0.4% active; AID 624126;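 active = activation above its plate's cutoff, the mean activation of sample wells plus 3 SD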
Target sequence (P08173 whole entry, looked up): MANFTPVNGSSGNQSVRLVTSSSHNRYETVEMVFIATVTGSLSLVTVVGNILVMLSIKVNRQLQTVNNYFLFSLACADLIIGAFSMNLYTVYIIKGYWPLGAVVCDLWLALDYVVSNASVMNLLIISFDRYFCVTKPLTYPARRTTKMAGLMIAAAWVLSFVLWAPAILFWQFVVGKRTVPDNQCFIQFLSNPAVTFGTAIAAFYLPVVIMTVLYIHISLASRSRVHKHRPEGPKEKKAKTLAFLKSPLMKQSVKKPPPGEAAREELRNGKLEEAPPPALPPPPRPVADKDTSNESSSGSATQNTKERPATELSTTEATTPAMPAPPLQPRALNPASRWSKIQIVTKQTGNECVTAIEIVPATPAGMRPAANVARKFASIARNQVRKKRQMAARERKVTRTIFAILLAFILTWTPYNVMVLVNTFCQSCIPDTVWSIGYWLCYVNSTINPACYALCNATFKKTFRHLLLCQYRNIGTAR
M4 antag = blocks acetylcholine activation of human M4 receptor. P08173. CHO-hM4 cells, ACh EC80, Fluo-8 calcium fluorescence. inhibition, % at 3 µM. 360,000 tested, 0.73% active. AID 624125;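 active = inhibition above its plate's cutoff, the mean inhibition of sample wells plus 3 SD, cut at about 27% in these data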;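 also: 0% = acetylcholine EC80 with DMSO and 100% = DMSO without agonist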
CHRM5 agonist = agonists of human muscarinic M5 receptor (CHRM5); CHO-K1 hM5 cells, Fluo-8 calcium fluorescence; 0% DMSO wells, 100% maximal acetylcholine response; activation, % at 3 µM; 360,000 tested, 0.19% active;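 active = activation above the run's mean over test compounds plus 3 SD, cut at about 23% in these data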;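 also: signal is peak over basal fluorescence ratio across the kinetic read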
M5 antag = antagonists of human muscarinic M5 receptor (CHRM5); AID 624040; 360,000 tested, 0.59% active; CHO-hM5 cells, Fluo-8 calcium fluorescence, ACh EC80; P08912; inhibition, % at 3 µM;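 active = inhibition above a per-plate cutoff, the mean of that plate's test compounds plus 3 SD, cut at about 27% in these data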;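 also: 0% = acetylcholine EC80 with DMSO and 100% = DMSO without agonist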
M5 PAM = potentiates acetylcholine response at human M5 receptor. P08912. CHO-K1 hM5, Fluo-8 calcium, ACh EC20 PAM; 0% = ACh EC20, 100% = ACh EC100. activation, % at 3 µM. 360,000 tested, 0.3% active. AID 624038;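 active = activation above the run cutoff, the mean activation of all test compounds plus 3 SD, cut at about 18% in these data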
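system = human M5 receptor in CHO-K1 cells | reagent = EC20 acetylcholine as agonist stimulus | compound dosing = single-point, 3 µM nominal | incubation = Fluo-8 loading 80 min at 37 °C plus 30 min room temperature | detection = Fluo-8 calcium dye fluorescence, kinetic read | benchmarks = low control EC20 acetylcholine (0%), high control EC100 acetylcholine (100%)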
CHRM4 agonist = agonists of human muscarinic M4 receptor (CHRM4); activation, % at 3 µM; AID 624127; CHO-K1 hM4/Gqi5, Fluo-8 calcium fluorescence; vehicle 0%, full acetylcholine response 100%; 360,000 tested, 0.14% active; P08173;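 active = activation above the run mean over all test wells plus 3 SD, cut at about 32% in these data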;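 also: peak over basal fluorescence ratio per well then scaled between controls; 0% = DMSO wells and 100% = acetylcholine at EC100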
The depositor's hits bear a star. The list is not random: actives were taken first. Their share in the collection is about 1.8%.

SMILES | M4 PAM | M4 antag | CHRM5 agonist | M5 antag | M5 PAM | CHRM4 agonist
O=C(Cc1ccccc1)NCCc1ccc(Cl)cc1Cl | 2 | -15 | -3 | 8 | -10 | 0
CN(C)NC(=O)c1ccsc1NC(=O)c1ccc(S(=O)(=O)N(C)C)cc1 | -6 | -3 | 3 | 1 | -9 | 13
COc1ccc(NC2=NCC(=O)N2Cc2cccs2)cc1 | 4 | -8 | 1 | -16 | 21* | -1
CC(C)OC(=O)c1cc(C(=O)c2cc(F)ccc2O)coc1=N | 16 | 6 | 13 | -6 | 13 | 0
C#CCN(C)CC/C=C1\c2ccccc2CSc2ccccc21 | -15 | 32* | -15 | 37* | -41 | -2
O=C(O)COc1cccc2ccccc12 | 3 | -2 | 3 | -2 | -3 | 1
COC(=O)c1ccc2c(c1)C(C)(C)C(/C=C/c1ccc(O)cc1)=[N+]2C | -9 | 14 | 22 | 9 | 5 | 7
CC1=C(C(=O)NCc2ccc3c(c2)OCO3)C2(CCC(C)CC2)OC1=O (stereo unspecified) | -18 | 60* | -1 | 8 | -21 | 4
CSc1ncc(CN2CCN(CC=C(C)C)C(CCO)C2)cn1 (stereo unspecified) | -5 | 1 | -2 | 7 | -4 | 1
COC(=O)c1ccc2c(c1)C(C)(C)C(/C=C/c1ccccc1O)=[N+]2C | -10 | 2 | 23* | 4 | 9 | 7
COc1ccc(Br)cc1S(=O)(=O)NNC(=O)c1c(C)nc2ccccn12 | 3 | -9 | -2 | -3 | 9 | 8
CN1CCCC(CC2c3ccccc3Sc3ccccc32)C1 (stereo unspecified) | -18 | 99* | 2 | 99* | -19 | 11
Cc1cc(C(=O)CN2C(=O)NC(C)(c3cc(F)ccc3F)C2=O)c(C)n1C1CC1 (stereo unspecified) | -6 | 8 | 4 | 5 | -7 | 4
O=C(NNC(=O)c1ccccc1-n1cccc1)c1cncc(Br)c1 | 4 | -5 | 2 | 8 | 11 | 1
CCC(C)(C#CCN1CCCCC1)OCCC#N (stereo unspecified) | -16 | 47* | -8 | 60* | -18 | 0
COc1cc(OC)cc(C(=O)NCC(=O)Nc2ccc(OC)c(Cl)c2)c1 | 4 | -20 | -3 | 0 | 0 | 0
COC(=O)c1ccc(Cl)cc1NC(=O)/C=C/c1ccc(C)o1 | 3 | 1 | 0 | 16 | 20* | 0
COc1ccc(NC(=O)CSc2nc(N)c(NC(=O)c3ccccc3F)c(=O)[nH]2)cc1 | 17* | 2 | -2 | 10 | 1 | 1
O=C(Nc1ccccc1)Nc1ncc([N+](=O)[O-])s1 | -8 | 13 | 11 | 28* | -15 | 16
COc1ccc(NC(=O)CSc2ncnc3c2cnn3Cc2ccccc2)cc1 | -5 | 9 | 1 | -8 | 1 | 1
CC1(C)Cc2c(sc(NC(=O)c3ccc(C(=O)c4ccccc4)cc3)c2C(N)=O)C(C)(C)N1 | 0 | 10 | -6 | 32* | -8 | 16
Cc1cccc(C)c1OCC(=O)N(Cc1ccco1)C1CCS(=O)(=O)C1 (stereo unspecified) | -3 | 0 | 2 | -1 | 1 | 32*
Cc1ccc(NC(=S)c2nc3ccccc3[nH]2)cc1 | 20 | 0 | 21 | 47* | 0 | -3
O=C(CCN1C(=O)c2ccccc2C1=O)C1=NN[C@@H]2C(=O)N(c3ccc4c(c3)OCO4)C(=O)[C@H]12 | 0 | -7 | 4 | 1 | -7 | 4
COc1ccc(C(CNC(=O)c2ccc(OC)c(S(=O)(=O)N3CCCC3)c2)N2CCCC2)cc1 (stereo unspecified) | 17 | -20 | -7 | -6 | 9 | 0
SMILES | M4 PAM | M4 antag | CHRM5 agonist | M5 antag | M5 PAM | CHRM4 agonist
CC(=O)CC(=O)Nc1ccc(Nc2ccccc2)cc1 | -12 | 30* | 0 | -1 | -2 | 2
COc1ccccc1/C=C/C=NC1C(=O)N(c2ccccc2)[N+](C)=C1C (stereo unspecified) | -6 | 3 | -5 | 7 | -2 | 6
Cc1cc(N/C(=N\S(=O)(=O)c2ccc(F)cc2F)c2ccccc2)no1 | 20* | -9 | 1 | 2 | 3 | 1
CCOc1cccc(C(=O)NNC(=O)C2C3C=CC(C3)C2C(=O)O)c1 (stereo unspecified) | 2 | 0 | -4 | 8 | 0 | 0
Cc1ccccc1Cc1c(C)nc2nc(SCC(=O)NCCCN3CCCC3)nn2c1C | -21 | 24 | -8 | 24 | -12 | 1
CC1CCCN(c2nc3ccsc3c(=O)s2)C1 (stereo unspecified) | -29 | 28* | -7 | 0 | -10 | -3
CC(C)C[C@H]1CNC(=S)N1CC1CCN(CCCCc2ccccc2)CC1 | -16 | 42* | -4 | 6 | -16 | 1
CCOC(=O)c1ccc(NC(=S)N2CCCC(C(=O)OCC)C2)cc1 (stereo unspecified) | -3 | 5 | 23 | 17 | -6 | 3
Cc1c(CC(=O)NCCCC(=O)O)c(=O)oc2cc3oc4c(c3cc12)CCCC4 | -2 | 8 | -3 | 9 | -1 | 0
O=C(CCNC(=O)N1CC(=O)Nc2ccccc21)NCCc1cccc(F)c1 | 6 | -2 | -4 | -6 | -1 | 0
COc1ccc(C2=NOC(Cn3nc(C(=O)NCc4ccc(OC(F)(F)F)cc4)cc3-c3ccccc3)C2)cc1 (stereo unspecified) | -2 | 4 | 2 | 9 | -2 | 2
Cc1ccnc2nc(C(=O)OCC(=O)NC3CCCC(C)C3C)nn12 (stereo unspecified) | 21* | -9 | 1 | 5 | -4 | 2
CCc1ccccc1NC(=O)CCc1nc(-c2cccs2)no1 | -3 | -18 | -5 | -5 | -5 | 1
O=C(CCN1C(=O)/C(=C/c2ccccc2F)SC1=S)NCCCn1ccnc1 | -11 | -5 | -2 | 1 | -8 | 7
O=C(OCCN1C(=O)c2cccc3c(N4CCOCC4)ccc(c23)C1=O)c1ccccc1Cl | -15 | 40* | 17 | 45* | -20 | 25
O=C(NCCCN1CCCC1)c1ccc2c(c1)N(Cc1cccc(Cl)c1)C(=O)c1ccccc1S2(=O)=O | -5 | 7 | -3 | 3 | -2 | 1
Cc1occc1C(=O)N1CCCC(CCC(=O)NCc2ccc(F)c(F)c2)C1 (stereo unspecified) | 2 | -7 | -2 | 2 | 3 | 2
Cc1cc(C(=O)CN2CCN(CC(=O)Nc3cccc(F)c3)CC2)c(C)n1C1CC1 | 4 | 0 | -1 | 12 | 1 | 3
CC(C)[C@H](NC(=O)c1ccccc1F)C(=O)NC1CCCCCCC1 | 19 | -16 | 4 | -4 | 2 | 1
